Measurements from ChEMBL document CHEMBL1139414, “Conformationally constrained analogues of diacylglycerol. 29. Cells sort diacylglycerol-lactone chemical zip codes to produce diverse and selective biological activities” (J Med Chem, 2008).
pKi: −log10 of the molar value.

Molecular target: Protein kinase C alpha type (Mus musculus, UniProt P20444)
Assay: Displacement of [3H]PDBu form mouse PKCalpha by scintillation counting
Summary of the method: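 Partially purified mouse PKCα; competition with [³H]PDBU. ID50 obtained by fitting a sigmoidal competition curve and converted to Ki = ID50/(1+L/Kd). Pure compounds tested at 6–7 concentrations; crude library compounds at a single 1 μM concentration. Triplicates per concentration, at least three experiments; mean ± SEM.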

SMILES	pKi
CN(C)c1ccc(/C=C2\CC(CO)(COC(=O)c3ccc([N+](=O)[O-])cc3)OC2=O)cc1 (racemic; form 2)	5.91
CN(C)c1ccc(/C=C2\CC(CO)(COC(=O)c3ccc([N+](=O)[O-])cc3)OC2=O)cc1 (racemic; form 1)	6.67
CCCCC(CC)C(=O)OCC1(CO)C/C(=C\c2ccc([N+](=O)[O-])cc2)C(=O)O1 (racemic)	8.51
CC(CC(=O)OCC1(CO)C/C(=C/c2ccc(Cl)c(F)c2)C(=O)O1)CC(C)(C)C (racemic)	7.42
CC(C)C(=O)OCC1(CO)C/C(=C/c2cccc(C(F)(F)F)c2)C(=O)O1 (racemic)	7.15
CCCCCC/C=C1/CC(CO)(COC(=O)c2ccc(OC)cc2)OC1=O (racemic)	6.98
CCC(C(=O)OCC1(CO)C/C(=C/c2cc(C(F)(F)F)cc(C(F)(F)F)c2)C(=O)O1)c1ccccc1 (racemic)	7.28
O=C1OC(CO)(COC(=O)C(c2ccccc2)c2ccccc2)C/C1=C/c1ccc(-c2ccc(C(F)(F)F)cc2)cc1 (racemic)	6.96
CCCCC(/C=C1/CC(CO)(COC(=O)C2CCCCC2)OC1=O)CC (racemic)	6.91
COc1ccc(/C=C2/CC(CO)(COC(=O)c3ccccc3)OC2=O)cc1 (racemic)	6.52
CCCCC(/C=C1/CC(CO)(COC(=O)c2ccccc2C)OC1=O)CC (racemic)	6.72
CCCCC(CC)C(=O)OCC1(CO)C/C(=C\c2ccc(N(C)C)cc2)C(=O)O1 (racemic; form 2)	7.02
CCCCC(/C=C1/CC(CO)(COC(=O)c2ccc(OC)cc2)OC1=O)CC (racemic)	6.63
CCCCC(CC)C(=O)OCC1(CO)C/C(=C\c2ccc(F)c(Br)c2)C(=O)O1 (racemic; form 2)	8.68
CCCCC(CC)C(=O)OCC1(CO)C/C(=C\c2ccc(Cl)c(F)c2)C(=O)O1 (racemic; form 1)	7.91
COc1ccc(/C=C2\CC(CO)(COC(=O)c3c(C(C)C)cc(C(C)C)cc3C(C)C)OC2=O)cc1 (racemic; form 2)	6.71
CC(C)C(=O)OCC1(CO)C/C(=C/c2ccccc2C(F)(F)F)C(=O)O1 (racemic; form 1)	6.51
CCCCC(/C=C1/CC(CO)(COC(=O)c2ccc([N+](=O)[O-])cc2)OC1=O)CC (racemic; form 1)	6.34
CC(C)(C)C(=O)OCC1(CO)C/C(=C/c2ccc(F)c(Br)c2)C(=O)O1 (racemic)	7.71
CCC(C(=O)OCC1(CO)C/C(=C/c2ccc(Cl)c(F)c2)C(=O)O1)c1ccccc1 (racemic)	7.35
CN(C)c1ccc(C(=O)OCC2(CO)C/C(=C/c3ccc([N+](=O)[O-])cc3)C(=O)O2)cc1 (racemic)	5.97

SMILES	pKi
O=C1OC(CO)(COC(=O)C2CCCCC2)C/C1=C/c1ccc([N+](=O)[O-])cc1 (racemic)	6.98
CC(CC(=O)OCC1(CO)C/C(=C/c2ccc(-c3ccc(C(F)(F)F)cc3)cc2)C(=O)O1)CC(C)(C)C (racemic)	7.30
CC(C)(C)C(=O)OCC1(CO)C/C(=C\c2ccc(Cl)c(F)c2)C(=O)O1 (racemic; form 2)	7.54
CCCCC(/C=C1/CC(CO)(COC(=O)C(CC)CCCC)OC1=O)CC (racemic)	7.20
CCC(C(=O)OCC1(CO)C/C(=C/c2ccc(F)c(Br)c2)C(=O)O1)c1ccccc1 (racemic)	7.65
CC(C)(C)C(=O)OCC1(CO)C/C(=C\c2ccc(F)c(Cl)c2)C(=O)O1 (racemic; form 1)	7.96
CC(C)(C)CC(=O)OCC1(CO)C/C(=C/c2ccc(F)cc2)C(=O)O1 (racemic)	6.97
CC(C)(C)C(=O)OCC1(CO)C/C(=C/c2ccc(Br)cc2)C(=O)O1 (racemic)	7.58
CC(C)c1cc(C(C)C)c(C(=O)OCC2(CO)C/C(=C/C3CCCCC3)C(=O)O2)c(C(C)C)c1 (racemic)	6.76
CC(C)(C)CC(=O)OCC1(CO)C/C(=C/c2ccc(Br)cc2)C(=O)O1 (racemic)	7.30
O=C1OC(CO)(COC(=O)c2ccc([N+](=O)[O-])cc2)C/C1=C/c1ccccc1 (racemic)	6.36
CC(C)(C)CC(=O)OCC1(CO)C/C(=C/c2ccc(Cl)cc2)C(=O)O1 (racemic)	7.58
O=C1OC(CO)(COC(=O)C(c2ccccc2)c2ccccc2)C/C1=C/c1ccc(Cl)c(F)c1 (racemic)	7.04
O=C1OC(CO)(COC(=O)C2CCCCC2)C/C1=C/c1ccc(C(F)(F)F)cc1 (racemic)	7.50
CCC(C(=O)OCC1(CO)C/C(=C/c2ccc(Cl)cc2)C(=O)O1)c1ccccc1 (racemic)	7.32
CC(CC(=O)OCC1(CO)C/C(=C/c2ccc(OC(F)(F)F)cc2)C(=O)O1)CC(C)(C)C (racemic)	7.69
CCCC(CCC)C(=O)OCC1(CO)C/C(=C\c2ccc(F)c(Br)c2)C(=O)O1 (racemic; form 1)	8.09
CC(C)C(=O)OCC1(CO)C/C(=C/c2ccc(OC(F)(F)F)cc2)C(=O)O1 (racemic)	7.26
CCCC(CCC)C(=O)OCC1(CO)C/C(=C/c2ccc(-c3ccc(C(F)(F)F)cc3)cc2)C(=O)O1 (racemic)	7.39
O=C1OC(CO)(COC(=O)c2ccccc2)C/C1=C/c1ccc(C(F)(F)F)cc1 (racemic)	7.19
CC(C)(C)C(=O)OCC1(CO)C/C(=C\c2ccc(Cl)c(F)c2)C(=O)O1 (racemic; form 1)	8.10

SMILES	pKi
COc1ccc(/C=C2/CC(CO)(COC(=O)C3CCCCC3)OC2=O)cc1 (racemic)	6.81
O=C1OC(CO)(COC(=O)C(c2ccccc2)c2ccccc2)C/C1=C/c1ccc(F)c(Cl)c1 (racemic)	7.14
CCCCCC/C=C1/CC(CO)(COC(=O)c2c(C)cc(C)cc2C)OC1=O (racemic)	7.38
CCC(C(=O)OCC1(CO)C/C(=C\c2ccc(-c3ccc(C(F)(F)F)cc3)cc2)C(=O)O1)c1ccccc1 (racemic; form 1)	6.97
CC(C)(C)C(=O)OCC1(CO)C/C(=C/c2ccc(C(F)(F)F)cc2)C(=O)O1 (racemic)	7.44
Cc1ccccc1C(=O)OCC1(CO)C/C(=C/c2ccc([N+](=O)[O-])cc2)C(=O)O1 (racemic)	6.77
CCCCCC/C=C1/CC(CO)(COC(=O)c2c(C(C)C)cc(C(C)C)cc2C(C)C)OC1=O (racemic; form 2)	6.90
CC(C)C(=O)OCC1(CO)C/C(=C/c2ccc(F)c(Br)c2)C(=O)O1 (racemic)	7.22
CCC(C(=O)OCC1(CO)C/C(=C/c2ccc(F)c(Cl)c2)C(=O)O1)c1ccccc1 (racemic)	7.50
CCCCC(CC)C(=O)OCC1(CO)C/C(=C/c2ccccc2)C(=O)O1 (racemic)	7.46
CC(C)C(=O)OCC1(CO)C/C(=C/c2ccc(Cl)cc2)C(=O)O1 (racemic)	7.05
COc1ccc(/C=C2\CC(CO)(COC(=O)c3ccc(OC)cc3)OC2=O)cc1 (racemic; form 1)	6.89
CCCCCC/C=C1/CC(CO)(COC(=O)C(CC)CCCC)OC1=O (racemic)	7.82
O=C1OC(CO)(COC(=O)c2ccc([N+](=O)[O-])cc2)C/C1=C/c1ccc(C(F)(F)F)cc1 (racemic)	6.79
CC(C)C(=O)OCC1(CO)C/C(=C/c2ccc(Cl)c(F)c2)C(=O)O1 (racemic)	7.06
O=C1OC(CO)(COC(=O)C(c2ccccc2)c2ccccc2)C/C1=C/c1ccc(Cl)cc1 (racemic)	7.13
Cc1ccccc1C(=O)OCC1(CO)C/C(=C/C2CCCCC2)C(=O)O1 (racemic)	6.96
CCC(C(=O)OCC1(CO)C/C(=C\c2ccc(-c3ccc(C(F)(F)F)cc3)cc2)C(=O)O1)c1ccccc1 (racemic; form 2)	7.74
COc1ccc(C(=O)OCC2(CO)C/C(=C/C3CCCCC3)C(=O)O2)cc1 (racemic)	6.58
COc1ccc(C(=O)OCC2(CO)C/C(=C\c3ccc(N(C)C)cc3)C(=O)O2)cc1 (racemic; form 2)	6.05
COc1ccc(/C=C2\CC(CO)(COC(=O)c3ccc(N(C)C)cc3)OC2=O)cc1 (racemic; form 1)	7.32

SMILES	pKi
CCCC(CCC)C(=O)OCC1(CO)C/C(=C/c2ccc(Br)cc2)C(=O)O1 (racemic)	7.97
CCCCCCC(=O)OCC1(CO)C/C(=C/c2ccccc2)C(=O)O1 (racemic)	7.05
CCCC(CCC)C(=O)OCC1(CO)C/C(=C/c2ccc(OC(F)(F)F)cc2)C(=O)O1 (racemic)	7.79
CN(C)c1ccc(/C=C2/CC(CO)(COC(=O)C3CCCCC3)OC2=O)cc1 (racemic)	6.43
CCCCC(CC)C(=O)OCC1(CO)C/C(=C/c2cccc(C(F)(F)F)c2)C(=O)O1 (racemic)	8.03
CCCCC(CC)C(=O)OCC1(CO)C/C(=C\c2ccc(Cl)cc2)C(=O)O1 (racemic; form 1)	7.90
CCCCCC/C=C1/CC(CO)(COC(=O)c2ccc(C(F)(F)F)cc2)OC1=O (racemic)	7.25
CCCCCC/C=C1/CC(CO)(COC(=O)c2ccccc2C)OC1=O (racemic)	7.31
CC(C)(C)C(=O)OCC1(CO)C/C(=C/c2cccc(C(F)(F)F)c2)C(=O)O1 (racemic)	7.55
Cc1cc(C)c(C(=O)OCC2(CO)C/C(=C/c3ccccc3)C(=O)O2)c(C)c1 (racemic)	7.22
CCCCC(CC)C(=O)OCC1(CO)C/C(=C/c2cc(C(F)(F)F)cc(C(F)(F)F)c2)C(=O)O1 (racemic)	7.76
CCCC(CCC)C(=O)OCC1(CO)C/C(=C\c2ccc(Cl)c(F)c2)C(=O)O1 (racemic; form 1)	8.47
COc1ccc(/C=C2/CC(CO)(COC(=O)c3ccc(C)cc3)OC2=O)cc1 (racemic)	6.74
CCCCCC/C=C1/CC(CO)(COC(=O)c2c(C(C)C)cc(C(C)C)cc2C(C)C)OC1=O (racemic; form 1)	8.60
O=C1OC(CO)(COC(=O)c2ccc(C(F)(F)F)cc2)C/C1=C/c1ccc([N+](=O)[O-])cc1 (racemic)	6.75
CC(C)(C)C(=O)OCC1(CO)C/C(=C/c2ccc(F)cc2)C(=O)O1 (racemic)	7.05
O=C1OC(CO)(COC(=O)C2CCCCC2)C/C1=C/c1ccccc1 (racemic)	6.96
CC(C)(C)CC(=O)OCC1(CO)C/C(=C/c2cc(C(F)(F)F)cc(C(F)(F)F)c2)C(=O)O1 (racemic)	7.29
